The values that follow come from ChEMBL document CHEMBL1124934, “Synthesis and structure-activity relationships of dynorphin A-(1-8) amide analogues” (J Med Chem, 1990).

Peptide text beside a SMILES is read from it.

A word on the Ki: it is the dissociation constant of the complex between target and ligand, obtained from inhibition or displacement. A high value points to weaker binding. Usually ED50 stands for the dose that gives a 50% effect, or the effect in half of the subjects. Read a low ED50 as an effect at a small dose. Broadly, the IC50 is the concentration that inhibits the measured activity by half. Higher therefore signals weaker potency.

Assay [1] concerns the target T1, Mu-type opioid receptor (Cavia porcellus, UniProt P97266). Briefly: Binding affinities against Opioid receptor mu 1 of guinea pig brain membrane using [3H]DAGO as the radioligand using competition binding assays. Summed up: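 μ-site competition binding on crude P2 membranes from male Hartley guinea pig brain (1 g original wet weight/20 mL, 50 mM Tris-HCl pH 7.6) with 5 nM [3H]DAGO and varied competitor, 60 min at 25 °C. GF/B filtration (1% polyethylenimine presoaked), six ice-cold buffer rinses, scintillation counting. Nonspecific binding with 10 μM levallorphan. Mean of five or six determinations ± SEM.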

Assay [2] relates to Mus musculus. Briefly: Evaluated for analgesic effect using mouse tail-pinch test after intravenous administration; 2.08-7.27. It is filed as functional. The method in brief: (§1)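 Mice, intravenous dosing, tail-pinch analgesia test. Four doses per compound, each dose tested on at least eight animals, giving ED50 in mg/kg.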
The target in assay [3] is Delta-type opioid receptor (Mus musculus, UniProt P32300). As to the kind of experiment: Evaluated for inhibitory activity against Opioid receptor delta 1 of mouse vas deferens (MVD). The format is tissue-based.
Sequence of Delta-type opioid receptor (P32300 whole entry): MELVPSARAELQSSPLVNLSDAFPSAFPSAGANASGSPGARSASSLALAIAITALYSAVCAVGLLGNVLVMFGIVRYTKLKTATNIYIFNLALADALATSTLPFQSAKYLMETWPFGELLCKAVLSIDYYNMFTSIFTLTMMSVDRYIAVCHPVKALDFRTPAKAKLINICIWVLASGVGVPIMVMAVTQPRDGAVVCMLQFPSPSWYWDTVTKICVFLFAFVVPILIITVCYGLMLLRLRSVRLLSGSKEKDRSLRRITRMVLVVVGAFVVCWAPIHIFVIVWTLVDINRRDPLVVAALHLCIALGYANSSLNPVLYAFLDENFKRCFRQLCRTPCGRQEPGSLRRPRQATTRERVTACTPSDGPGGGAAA
The subject of assay [4] is Mus musculus. As to the kind of experiment: Evaluated for analgesic effect using mouse tail-pinch test after intravenous administration; 9.61-14.34. It is filed as functional. Summed up: as §1
Assay [5] deals with T1, Mu-type opioid receptor. As to the kind of experiment: Evaluated for inhibitory activity against Opioid receptor mu 1 of guinea pig ileum (GPI). The format is tissue-based.
The species named for assay [6] is Mus musculus. Briefly: animal or person. As to conditions: iv.

T1 sequence (P97266 whole entry): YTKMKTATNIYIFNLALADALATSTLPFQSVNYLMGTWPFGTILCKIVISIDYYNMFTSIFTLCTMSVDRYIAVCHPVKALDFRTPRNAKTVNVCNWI

Take `CN[C@@H](Cc1ccc(O)cc1)C(=O)NCC(=O)NCC(=O)N[C@H](Cc1ccccc1)C(=O)N[C@@H](CC(C)C)C(=O)N[C@@H](CCCNC(=N)N)C(=O)N[C@@H](CCCNC(=N)N)C(=O)N[C@@H](CC(C)C)C(N)=O`: at Mu-type opioid receptor [1], the Ki was 2.81 nM. The compound also showed an ED50 in the assay with Mus musculus [2] of 3.89 mg/kg. In assay [3], this compound showed a half-inhibitory concentration (IC50) of 5.2 nM.

The compound `CC(C)C[C@H](NC(=O)[C@H](CCCN=C(N)N)NC(=O)[C@H](CCCN=C(N)N)NC(=O)[C@H](CC(C)C)NC(=O)[C@H](Cc1ccccc1)NC(=O)CNC(=O)[C@H](C)NC(=O)[C@@H](N)Cc1ccc(O)cc1)C(N)=O` (H-YAGFLRRL-NH2) gave a 50% effective dose (ED50) in the assay with Mus musculus [4] of 11.7 mg/kg. The IC50 in assay [3] stood at 9.1 nM; against Mu-type opioid receptor [5], 6.9 nM.

`CN1CC[C@]23c4c5ccc(O)c4O[C@H]2[C@@H](O)C=C[C@H]3[C@H]1C5` [MORPHINE] came in with a median effective dose (ED50) in the assay filed under Mus musculus [6] of 1.85 mg/kg.
